Assay results reported in ChEMBL document CHEMBL5705906 (Nat Commun, 2017).
Activity calls are given as the source filed them. No cut-off for these calls is given here.

Columns and labels:
[1] = system: BaF3; assay: Inhibition of EGFR-C797S/T790M/del19 mutant in mouse BaF3 cells assessed as reduction in Akt phosphorylation incubated for 6 hrs by Western blotting analysis; type: cell-based
[2] = system: BaF3; assay: Inhibition of EGFR-C797S/T790M/del19 mutant in mouse BaF3 cells assessed as reduction in S6 phosphorylation incubated for 6 hrs by Western blotting analysis; type: cell-based
How it was run: (§1)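 Ba/F3 cells carrying the stated EGFR mutant were made IL-3-independent after 1 week of 7 µM blasticidin selection. They were grown in low-glucose DMEM with 10% FBS and exposed to inhibitor for 6 h. Cells were washed in cold PBS, lysed in SDS buffer (100 mM Tris, 1% SDS, 10% glycerol) and boiled 5 min. Protein was measured by BCA, run on SDS-PAGE, transferred to PVDF, blocked in 5% BSA or milk/TBS-T, and immunoblotted.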

[3] = system: BaF3; assay: Inhibition of EGFR-T790M/del19 mutant in mouse BaF3 cells assessed as inhibition of EGFR phosphorylation at 10 to 1000 nM incubated for 6 hrs by Western blotting analysis; type: cell-based; conditions: dose 10-1000 nM; how it was run: as §1
[4] = system: BaF3; assay: Inhibition of EGFR-del19 mutant in mouse BaF3 cells assessed as inhibition of Akt phosphorylation at 10 to 1000 nM incubated for 6 hrs by Western blotting analysis; type: cell-based; conditions: dose 10-1000 nM; how it was run: as §1
[5] = system: BaF3; type: cell-based; conditions: Mus musculus, dose 10-1000 nM, time 6.0 hrs
[6] = system: BaF3; type: cell-based; conditions: Mus musculus, dose 10-1000 nM, time 6.0 hrs; remark: listed apart in the source
[7] = system: BaF3; assay: Inhibition of EGFR-C797S/T790M/L858R mutant in mouse BaF3 cells assessed as inhibition of S6 phosphorylation at 10 to 1000 nM incubated for 6 hrs by Western blotting analysis; type: cell-based; conditions: dose 10-1000 nM
How it was run: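 Ba/F3 cells expressing EGFR-L858R-series mutants treated with inhibitors for 6 h. SDS lysates quantified by BCA, run on SDS-PAGE and blotted to PVDF. Probed for phospho-EGFR (Tyr1068), total EGFR and downstream phospho-proteins.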

[8] = system: PC-9; assay: Inhibition of EGFR T790M/del19 mutant in human PC-9 cells assessed as reduction in Akt phosphorylation at 10 to 1000 nM by Western blotting analysis; type: cell-based; conditions: dose 10-1000 nM
[9] = system: PC-9; type: functional, organism-based; conditions: Homo sapiens, dose 75.0 mg/kg, route po, time 15.0 day
[10] = system: PC-9; assay: Anti-tumor activity against EGFR T790M/del19 mutant expressing gefitinib-resistant human PC-9 cells xenografted in Balb-c nu/nu mouse assessed as growth inhibition at 75 mg/kg, po administered for 42 days; type: functional, organism-based; conditions: time 42.0 day
[11] = system: PC-9; assay: Anti-tumor activity against EGFR T790M/del19 mutant expressing gefitinib-resistant human PC-9 cells xenografted in Balb-c nu/nu mouse assessed as growth inhibition at 75 mg/kg, po administered for 42 days and measured for 3 times per week in presence of cetuximab; type: functional, organism-based; conditions: time 42.0 day
[12] = system: Ba/F3 EGFR-Del19/T790M/C797S; assay: Cytotoxicity against mouse Ba/F3 EGFR-Del19/T790M/C797S cells assessed as growth inhibition at 100 nM incubated for 72 hrs in presence of panitumumab by CellTiter-Glo assay; type: functional, cell-based
[13] = system: MGH121; assay: Anti-tumor activity against human MGH121 cells expressing EGFR-C797S/T790M/del19 mutant xenografted in SCID-beige mouse assessed as tumor shrinkage at 75 mg/kg, po administered for 40 days and measured twice weekly in presence of cetuximab; type: functional, organism-based; conditions: time 40.0 day
How it was run: (§2)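 MGH121-res2 cells (EGFR-C797S/T790M/del19) implanted s.c. in SCID-beige mice. Randomized at mean tumour ~200 mm³. […] Tumour volume 0.5×length×width² and body weight measured twice weekly. N = 6, mean ± s.d. Mann-Whitney U test on day 42.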

[14] = system: MGH121; assay: Anti-tumor activity against human MGH121 cells expressing EGFR-C797S/T790M/del19 mutant xenografted in SCID-beige mouse assessed as tumor shrinkage at 75 mg/kg, po administered for 40 days and measured twice weekly; type: functional, organism-based; conditions: time 40.0 day; how it was run: as §2
[15] = Toxicity against SCID-beige mouse xenografted with human MGH121 cells expressing EGFR-C797S/T790M/del19 mutant assessed as change in body weight at 75 mg/kg, po administered for 40 days and measured twice weekly in presence of cetuximab; type: organism-based; conditions: in vivo, 960 h, time 40 day
How it was run: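 SCID-beige mice with subcutaneous MGH121-res2 implants were randomized to vehicle or treatment at a mean tumour volume of ~200 mm³. […] Body weight was measured twice weekly, N=6 per group.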

[16] = Toxicity against Balb-c nu/nu mouse xenografted with human PC-9 cells expressing EGFR-C797S/T790M/del19 mutant assessed as change in body weight at 75 mg/kg, po administered for 60 days and measured twice weekly in presence of panitumumab; type: organism-based; conditions: in vivo, 1440 h, time 60 day
How it was run: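 Mice bearing subcutaneous PC9 triple-mutant tumours in Balb-c nu/nu hosts were randomized at ~200 mm³. […] Body weights were taken twice weekly, N=6 per group.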

[17] = Toxicity against Balb-c nu/nu mouse xenografted with human PC-9 cells expressing EGFR-C797S/T790M/del19 mutant assessed as change in body weight at 75 mg/kg, po administered for 15 days and measured twice weekly; type: organism-based; conditions: in vivo, 360 h, time 15 day
How it was run: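 PC9 triple-mutant cells (6×10^6 in 100 µl 1:2 Matrigel) were implanted subcutaneously in Balb-c nu/nu mice. At a mean tumour volume of ~200 mm³, mice were randomized, excluding the top and bottom 5% by tumour size. […] Body weight was recorded twice weekly, n=6 per group, and tumours were resected on treatment day 15.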

[18] = system: BaF3; conditions: Mus musculus, dose 10-1000 nM, time 6.0 hrs
[19] = system: Epidermal growth factor receptor (Homo sapiens), P00533 [UNDEFINED MUTATION]; conditions: PC-9, dose 10-1000 nM
Epidermal growth factor receptor (Homo sapiens), P00533 [UNDEFINED MUTATION], sequence (P00533 whole entry, looked up, change not shown): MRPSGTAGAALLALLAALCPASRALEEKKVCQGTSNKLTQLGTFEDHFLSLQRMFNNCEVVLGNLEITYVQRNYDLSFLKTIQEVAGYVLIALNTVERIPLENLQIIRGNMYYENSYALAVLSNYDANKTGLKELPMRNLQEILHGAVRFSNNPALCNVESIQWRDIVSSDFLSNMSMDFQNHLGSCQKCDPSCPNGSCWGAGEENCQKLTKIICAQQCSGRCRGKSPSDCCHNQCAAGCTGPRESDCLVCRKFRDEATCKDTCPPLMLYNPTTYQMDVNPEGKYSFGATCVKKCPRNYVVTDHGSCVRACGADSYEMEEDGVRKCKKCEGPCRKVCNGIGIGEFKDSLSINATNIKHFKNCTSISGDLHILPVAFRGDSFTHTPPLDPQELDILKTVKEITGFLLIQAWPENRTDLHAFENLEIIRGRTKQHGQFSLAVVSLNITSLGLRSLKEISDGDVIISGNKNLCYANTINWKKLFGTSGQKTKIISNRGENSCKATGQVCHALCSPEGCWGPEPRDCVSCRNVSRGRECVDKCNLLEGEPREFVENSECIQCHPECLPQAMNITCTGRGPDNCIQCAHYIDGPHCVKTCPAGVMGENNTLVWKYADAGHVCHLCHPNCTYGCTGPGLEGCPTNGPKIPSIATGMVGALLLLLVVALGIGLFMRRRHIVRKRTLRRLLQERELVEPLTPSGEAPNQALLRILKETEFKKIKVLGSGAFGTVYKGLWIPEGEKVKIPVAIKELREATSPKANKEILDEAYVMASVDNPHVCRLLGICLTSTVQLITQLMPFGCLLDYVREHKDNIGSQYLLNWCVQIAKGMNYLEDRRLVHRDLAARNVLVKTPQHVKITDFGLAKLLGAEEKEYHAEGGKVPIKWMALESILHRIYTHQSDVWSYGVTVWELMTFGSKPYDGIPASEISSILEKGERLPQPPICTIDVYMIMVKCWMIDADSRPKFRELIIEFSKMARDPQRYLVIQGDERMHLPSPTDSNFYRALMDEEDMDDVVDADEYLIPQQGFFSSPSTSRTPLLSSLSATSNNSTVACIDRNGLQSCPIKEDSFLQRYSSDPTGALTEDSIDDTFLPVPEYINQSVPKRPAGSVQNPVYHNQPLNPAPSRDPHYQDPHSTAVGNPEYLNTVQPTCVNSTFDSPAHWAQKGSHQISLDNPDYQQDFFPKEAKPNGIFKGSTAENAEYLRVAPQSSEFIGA

[20] = system: Epidermal growth factor receptor (Homo sapiens), P00533 [UNDEFINED MUTATION]; conditions: PC-9, dose 10-1000 nM; remark: listed apart in the source
[21] = system: Epidermal growth factor receptor (Homo sapiens), P00533 [UNDEFINED MUTATION]; conditions: PC-9, dose 10-1000 nM; remark: listed apart in the source
[22] = system: Epidermal growth factor receptor (Homo sapiens), P00533 [UNDEFINED MUTATION]; conditions: MGH121, dose 10-1000 nM
[23] = system: Epidermal growth factor receptor (Homo sapiens), P00533 [UNDEFINED MUTATION]; conditions: MGH121, dose 10-1000 nM; remark: listed apart in the source
[24] = system: Epidermal growth factor receptor (Homo sapiens), P00533 [UNDEFINED MUTATION]; conditions: PC-9, dose 10-1000 nM; remark: listed apart in the source
[25] = system: PC-9; conditions: Homo sapiens, dose 75.0 mg/kg, route po, time 15.0 day
[26] = system: PC-9; conditions: Homo sapiens, dose 75.0 mg/kg, route po, time 15.0 day; remark: listed apart in the source
[27] = system: PC-9; conditions: Homo sapiens, dose 75.0 mg/kg, route po, time 60.0 day
[28] = system: PC-9; conditions: Homo sapiens, dose 75.0 mg/kg, route po, time 60.0 day; remark: listed apart in the source

Structure (SMILES): COc1cc(N2CCC(N3CCN(C)CC3)CC2)ccc1Nc1ncc(Cl)c(Nc2ccccc2P(C)(C)=O)n1 [BRIGATINIB]
- inhibition [1]: Dose-Dependent Effect
- inhibition [2]: Dose-Dependent Effect
- inhibition [3]: Active
- inhibition [4]: Active
- inhibition [5]: Active
- inhibition [6]: Active
- inhibition [7]: Active
- inhibition [8]: Active
- Activity [9]: Active
- Activity [10]: Active
- Activity [11]: Active
- growth inhibition (GI) [12]: Active
- Activity [13]: Active
- Activity [14]: Active
- Activity [15]: Non-Toxic
- Activity [16]: Non-Toxic
- Activity [17]: Non-Toxic
- inhibition [18]: Active
- inhibition [19]: Active
- inhibition [20]: Active
- inhibition [21]: Active
- inhibition [22]: Active
- inhibition [23]: Active
- inhibition [24]: Active
- inhibition [25]: Active
- inhibition [26]: Active
- inhibition [27]: Active
- inhibition [28]: Active
